Assay results from different studies.
Compare with care: the assays were run in different laboratories.
Read-out: cell growth or viability

Compound	cell line	test	conditions	endpoint	value
CO[C@H]1[C@H](O[C@H]([C@H]2O[C@@H](n3ccc(=O)[nH]c3=O)[C@H](O)[C@@H]2O)[C@H](NCCCNC(=O)[C@@H](NC(=O)[C@@H](NC(=O)N[C@H](C(=O)O)C(C)C)[C@@H]2CCN=C(N)N2)[C@@H](O)C(C)C)C(=O)O)O[C@H](CN)[C@H]1O	BT-474	WST-1	–	IC50	> 35 µM
COC(=O)c1cc(C(C)=NNc2nc(-c3ccc(C)cc3)cs2)ccc1O	human Skin fibroblast	MTT	96 h	IC50	10.2 µM
CO[C@H]1[C@H](O[C@H]([C@H]2O[C@@H](n3ccc(=O)[nH]c3=O)[C@H](O)[C@@H]2O)[C@H](NCCCNC(=O)[C@@H](NC(=O)[C@@H](NC(=O)N[C@H](C(=O)O)C(C)C)[C@@H]2CCN=C(N)N2)[C@@H](OC(=O)CCCCCCCCCCCCN(O)C(=N)N)C(C)C)C(=O)O)O[C@H](CN)[C@H]1O	BT-474	WST-1	–	IC50	0.85 µM
NC(=O)C1CN(C(=O)CCl)c2ccccc2O1 (stereo not shown)	BT-474	fluorescence	5 days	IC50	17.5 µM
C[C@H](Nc1ccc2c(c1)OCCn1cc(N3C(=O)OC[C@H]3C(F)F)nc1-2)C(N)=O	NCI-H1563	ATP luminescence	5 days	EC50	0.149 µM
CONC(=O)c1cccc2c1cc(C)n2-c1nc2c(c(NCc3ccccc3)n1)CCCN2	MOLM16	–	72 h	IC50	0.4 µM
Cc1nc(NC(=O)N2CCC[C@H]2C(N)=O)sc1-c1ccnc(C(C)(C)C(F)(F)F)c1	NCI-H1563	ATP luminescence	5 days	EC50	7.42 µM
COc1cccc2c1C(=O)c1c(O)c3c(c(O)c1C2=O)C[C@@](O)(C(=O)CO)C[C@@H]3O[C@H]1C[C@H](N)[C@H](O)[C@H](C)O1	human Skin fibroblast	MTT	24 h	IC50	> 100 µM
CCc1oc2cc(S(=O)(=O)Nc3ccc(S(=O)(=O)Nc4nccs4)cc3)ccc2c1C(=O)c1cc(Br)c(O)c(Br)c1	human Skin fibroblast	MTT	96 h	IC50	146 µM
C[C@H]1[C@H](C)CC[C@]2(C(=O)O)CC[C@]3(C)C(=CC[C@@H]4[C@@]5(C)CC[C@H](O)C(C)(C)[C@@H]5CC[C@]43C)[C@H]12	human Skin fibroblast	MTT	24 h	IC50	32.3 µM
COc1cc([C@@H]2c3cc4c(cc3[C@@H](O[C@@H]3O[C@@H]5CO[C@@H](C)O[C@H]5[C@H](O)[C@H]3O)[C@H]3COC(=O)[C@H]23)OCO4)cc(OC)c1O	SK-HEP1	SRB	72 h	IC50	2.7 µM
CC(C)(C)c1cnc(CSc2cnc(NC(=O)C3CCN(C(=O)CCCCCCCN4Cc5cc6c(cc5C4)C(=O)N(C4CCC(=O)NC4=O)C6=O)CC3)s2)o1 (stereo not shown)	MES-SA	MTT	–	IC50	0.0853 µM
Cc1cc2c(C(=O)O)cccc2n1-c1nc2c(c(NCc3ccccc3)n1)CCCN2	MOLM16	–	72 h	IC50	0.7 µM
